Here are results for one compound from ChEMBL document CHEMBL1250434, “A novel achiral seco-cyclopropylpyrido[e]indolone (CPyI) analog of CC-1065 and the duocarmycins: synthesis, DNA interactions, in vivo anticancer and anti-parasitic evaluation” (Bioorg Med Chem, 2010).

For one data set, the system named is OVCAR-4. The experiment in a line: Cytotoxicity against human OVCAR4 cells after 48 hrs by sulforhodamine B assay. To be noted: OVCAR-4, 48 h, read-out: pLC50 (the source's name) (converted). It is filed as functional. The gist of the method:
(§1)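 NCI human cancer cell line panel. Continuous 48 h drug exposure, viability by sulforhodamine B. GI50, TGI and LC50 derived from dose–response curves.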
A general note: The SRB assay estimates cell density from bound dye.

For a further data set, the system named is DU-145. The experiment in a line: Cytotoxicity against human DU145 cells after 48 hrs by sulforhodamine B assay. It is filed as functional. To be noted: DU-145, 48 h, read-out: pLC50 (the source's name) (converted). Summed up:
as §1

The nature of data set [1]: Antitumor activity against mouse B16F0 cells xenografted in C57/BL/6J mouse assessed as […] at 10 mg/kg, ip administered on day 1, 5, and 9 measured after 16 days. It is filed as functional. The conditions noted are these: route intraperitoneal. The gist of the method: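 Female C57/BL/6J mice, 5–7 weeks old, 8 per group. Given 200,000 cultured B16-F0 cells (PBS-washed, not mouse-passaged) sc in the left flank on day 0. Dosed 10 mg/kg ip in 1:2 PET/5% glucose on days 1, 5 and 9; controls received vehicle. Tumours measured by caliper about every other day. Volume = length × width². Measurements stopped when 50% of the group had died.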

The subject of a further data set is HCT-15. The experiment in a line: Cytotoxicity against human HCT15 cells after 48 hrs by sulforhodamine B assay. To be noted: HCT-15, 48 h, read-out: pLC50 (the source's name) (converted). In kind it is functional. The gist of the method: as §1
The test system of a further data set is NCI-H23. Kind of data set: Cytotoxicity against human NCI-H23 cells after 48 hrs by sulforhodamine B assay. It is filed as functional. To be noted: NCI-H23, 48 h, read-out: pLC50 (the source's name) (converted). The gist of the method:
as §1

For another data set, the system named is PC-3. Kind of data set: Cytotoxicity against human PC3 cells after 48 hrs by sulforhodamine B assay. In kind it is functional. The conditions noted are these: PC-3, 48 h, read-out: pLC50 (the source's name) (converted). Summed up: as §1
Data set [2] deals with L1210. Kind of data set: Selectivity ratio of IC50 for mouse L1210 cells to IC50 for mouse B16F0 cells. It is filed as functional.
A further data set deals with Trypanosoma brucei. The experiment in a line: Antimicrobial activity against procyclic form of Trypanosoma brucei 427 assessed as inhibition of cell proliferation after 72 hrs by alamar blue assay. In kind it is functional, organism-based. To be noted: Trypanosoma brucei, 427, 72 h. Summed up:
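T. brucei 427 procyclic forms grown in SDM 79 medium with 0.03 nM to 64 µM compound for 72 h at 26 °C. Proliferation read by Alamar blue reduction after a further 15 h, fluorescence ex 530/em 590 nm.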
For orientation: Alamar Blue is a resazurin reagent that responds to reducing activity.

The test system of a further data set is NCI-H460. The experiment in a line: Cytotoxicity against human NCI-H460 cells after 48 hrs by sulforhodamine B assay. It is filed as functional. To be noted: NCI-H460, 48 h, read-out: pLC50 (the source's name) (converted). The gist of the method: as §1
A further data set concerns HT-29. The experiment in a line: Cytotoxicity against human HT-29 cells after 48 hrs by sulforhodamine B assay. The conditions noted are these: HT-29, 48 h, read-out: pLC50 (the source's name) (converted). It is filed as functional. The gist of the method: as §1
The subject of the next data set is Mus musculus. The experiment in a line: Systemic toxicity in mouse B16F0 cells xenografted C57/BL/6J mouse assessed as reduction of body weight at 10 mg/kg, ip administered on day 1, 5, and 9 measured after 21 days. In kind it is organism-based. Set-up: dose 10 mg/kg, route intraperitoneal. To be noted: in vivo, 504 h. Summed up: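 Female C57/BL/6J mice, 5–7 weeks old, 8 per group, carrying sc B16-F0 flank tumours implanted day 0. Dosed 10 mg/kg ip in 1:2 PET/5% glucose on days 1, 5 and 9; vehicle-treated controls on the same schedule. Body weights recorded every other day.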

The test system of another data set is Leishmania mexicana. Kind of data set: Antimicrobial activity against promastigotes of Leishmania mexicana assessed as inhibition of cell proliferation after 72 hrs by alamar blue assay. In kind it is functional, organism-based. Summed up: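 Promastigotes at 5 × 10^4 cells/well in DME-L medium with 10% heat-inactivated FBS, hemin, xanthine and penicillin-streptomycin. Exposed to 0.03 nM to 64 µM compound for 72 h at 26 °C. Alamar blue added, incubated 15 h, dye reduction read by fluorescence ex 530/em 590 nm.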

The next data set has as its system A549. Kind of data set: Cytotoxicity against human A549 cells after 48 hrs by sulforhodamine B assay. In kind it is functional. The conditions noted are these: A549, 48 h, read-out: pLC50 (the source's name) (converted). Summed up: as §1
Another data set has as its system OVCAR-3. The experiment in a line: Cytotoxicity against human OVCAR-3 cells after 48 hrs by sulforhodamine B assay. In kind it is functional. To be noted: OVCAR-3, 48 h, read-out: pLC50 (the source's name) (converted). Summed up:
as §1

The next data set relates to BT-549. Kind of data set: Cytotoxicity against human BT549 cells after 48 hrs by sulforhodamine B assay. In kind it is functional. To be noted: BT-549, 48 h, read-out: pLC50 (the source's name) (converted). The gist of the method: as §1
The test system of a further data set is SF-295. Kind of data set: Cytotoxicity against human SF295 cells after 48 hrs by sulforhodamine B assay. In kind it is functional. The conditions noted are these: SF-295, 48 h, read-out: pLC50 (the source's name) (converted). Summed up:
as §1

The subject of another data set is HOP-62. Kind of data set: Cytotoxicity against human HOP62 cells after 48 hrs by sulforhodamine B assay. To be noted: HOP-62, 48 h, read-out: pLC50 (the source's name) (converted). It is filed as functional. Summed up:
as §1

A further data set concerns SNB-19. The experiment in a line: Cytotoxicity against human SNB19 cells after 48 hrs by sulforhodamine B assay. It is filed as functional. To be noted: SNB-19, 48 h, read-out: pLC50 (the source's name) (converted). Summed up: as §1
A further data set concerns SW-620. Kind of data set: Cytotoxicity against human SW620 cells after 48 hrs by sulforhodamine B assay. It is filed as functional. To be noted: SW-620, 48 h, read-out: pLC50 (the source's name) (converted). Summed up:
as §1

The test system of another data set is NCI-H522. The experiment in a line: Cytotoxicity against human NCI-H522 cells after 48 hrs by sulforhodamine B assay. It is filed as functional. To be noted: NCI-H522, 48 h, read-out: pLC50 (the source's name) (converted). Summed up: as §1
In data set [3] the test system is L1210. The experiment in a line: Cytotoxicity against mouse L1210 cells after 3 days by MTT assay. It is filed as functional, cell-based. To be noted: L1210, 72 h. The gist of the method:
(§2)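 Murine tumour cells under continuous drug exposure for 3 days. Growth inhibition measured by MTT assay. IC50 is the concentration inhibiting growth by 50%.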
On the technique in general: Formazan colour is commonly taken as a measure of viable cells.

For the next data set, the system named is UACC-62. Kind of data set: Cytotoxicity against human UACC62 cells after 48 hrs by sulforhodamine B assay. In kind it is functional. The conditions noted are these: UACC-62, 48 h, read-out: pLC50 (the source's name) (converted). Summed up:
as §1

The nature of data set [4]: Cytotoxicity against mouse B16F0 cells after 3 days by MTT assay. To be noted: B16F0, 72 h. In kind it is functional, cell-based. The gist of the method:
as §2

A further data set concerns UO-31. Kind of data set: Cytotoxicity against human UO31 cells after 48 hrs by sulforhodamine B assay. The conditions noted are these: UO-31, 48 h, read-out: pLC50 (the source's name) (converted). In kind it is functional. Summed up:
as §1

By IC50 is commonly meant the concentration that inhibits the measured activity by half.

Regarding `COc1cc2cc(C(=O)Nc3cc(O)c4ncc(C)cc4c3CCCl)[nH]c2c(OC)c1OC`, the CC50 is 6.03 µM with OVCAR-4; 2.19 µM in the data set on DU-145; greater than 100 µM in the data set with HCT-15; less than 0.01 µM with NCI-H23; 11.5 µM with PC-3; 81.3 µM in the data set with NCI-H460. The CC50 in the data set with HT-29 was greater than 100 µM; in the data set on A549, greater than 100 µM; in the data set on OVCAR-3 it was 2.63 µM; in the data set with BT-549, greater than 100 µM; in the data set on SF-295 it was 20.9 µM; in the data set on HOP-62, less than 0.01 µM. The CC50 is 100 µM with SNB-19; greater than 100 µM in the data set with SW-620; greater than 100 µM in the data set on NCI-H522; less than 0.01 µM in the data set with UACC-62; greater than 100 µM with UO-31. The Activity in data set [1] is on record as 1700 mm3; in the data set with Mus musculus, “Toxic”. In the data set with L1210 [2], the Ratio worked out at 10. The IC50 in the data set on Trypanosoma brucei worked out at 0.056 µM; in the data set with Leishmania mexicana, 0.119 µM; with L1210 [3] it was 0.00072 µM; in data set [4], 0.0023 µM.
